Screening data (PubChem BioAssay)
Shown are actives, neighbours in structure and some others; about 1.5% of the full set was active somewhere.
TNF necrop inh: blocks TNF-alpha induced death of Jurkat FADD-/- cells; 220,000 tested, 0.068% active; activation (protection from cell death), % at 10 µM; Jurkat FADD-/- TNF necroptosis rescue, ATP luminescence, 24 h; 0 = TNF only, 100 = no-TNF cells;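 active = activation, meaning protection from cell death, of at least 50% relative to plate controls; inactive = activation below 50%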;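 also: necroptosis triggered by 40 ng/mL TNF-alpha added together with compound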
S1P4 antag: blocks the human S1P4 receptor. inhibition, % at 4.98 µM. S1P4-expressing cells, antagonist mode, reporter read-out. O95977. AID 1510. 220,000 tested, 0.26% active; in the data active = inhibition above about 29%;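 also: 0% = wells stimulated with agonist and 100% = vehicle wells without agonist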
Target sequence (O95977 whole entry, looked up): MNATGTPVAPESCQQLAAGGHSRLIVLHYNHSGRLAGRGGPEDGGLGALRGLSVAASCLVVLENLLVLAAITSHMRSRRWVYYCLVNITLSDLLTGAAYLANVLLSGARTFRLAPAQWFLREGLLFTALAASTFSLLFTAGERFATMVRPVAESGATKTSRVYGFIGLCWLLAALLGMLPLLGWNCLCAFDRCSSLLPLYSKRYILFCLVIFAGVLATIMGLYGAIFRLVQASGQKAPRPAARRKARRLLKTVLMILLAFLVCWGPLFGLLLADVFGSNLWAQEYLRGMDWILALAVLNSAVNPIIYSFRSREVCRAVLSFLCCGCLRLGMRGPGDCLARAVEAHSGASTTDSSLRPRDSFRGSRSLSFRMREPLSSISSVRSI
L929 necroptosis: L929 zVAD cell death inhibition; L929 zVAD necroptosis rescue, ATP luminescence, 24 h; with zVAD 60 µM; viability rescue, % at 10 µM; 220,000 tested, 0.38% active;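 active = activation, scaled between plate controls, above about 75%, limit read from the data; inactive = activation under that limit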;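 also: 0% = zVAD with DMSO and 100% = DMSO alone without zVAD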
S1P4 ag: activates the human S1P4 receptor; activation, % at 4.98 µM; O95977; S1P4-expressing cell line, agonist reporter assay; AID 1509; 220,000 tested, 0.35% active; in the data active = activation above about 11%;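 also: 0% = DMSO vehicle and 100% = reference agonist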
Tb hexokinase: blocks Trypanosoma brucei hexokinase 1 activity; recombinant TbHK1, G6PDH-coupled NADH A340; inhibition, % at 10 µM; 220,000 tested, 0.11% active;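 active = inhibition of 50% or more in the single-dose primary screen; inactive = inhibition below 50%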
Dynein transport: blocks dynein driven cargo transport along microtubules. 3617.4 mouse cells, GR-EGFP nuclear translocation imaging; test concentration mostly 20 µM; stimulated with dexamethasone, 1 µM; hits give low values. z-score, hits read low. 220,000 tested, 0.47% active. AID 1381;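 active = plate z-score of nuclear minus cytoplasmic receptor signal below a set negative limit, without overly bright fluorescence or cell loss, cut at about -3.5 in these data, passing the limit was not always enough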;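 also: z-score of nuclear minus cytoplasmic ring GR-EGFP intensity difference per well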
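Buffer or medium: tet-free medium with charcoal-stripped serum / Also added: dexamethasone agonist, 1.0 µM final, for 30 min / Timing: induction 48 h, compound 1 h, agonist 30 min / Measured by: high-content fluorescence imaging after fixation / Read-out: nuclear-to-cytoplasmic GR-EGFP distribution per well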
Dynein confirm: dynein cargo transport inhibition, confirmation; shares compounds with Dynein transport; 3617.4 GR-EGFP nuclear translocation imaging, dexamethasone-induced; calls only at 20 µM; 1,000 tested, 69% active; AID 463116;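 active = inhibition of receptor movement into the nucleus at or above a set limit in both runs, with normal cell brightness and cell count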;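 also: dexamethasone at 1 µM final in well for 30 min; nuclear minus cytoplasmic GR-EGFP mean intensity difference in channel 2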
The depositor's hits bear a star; i = inactive; ? = inconclusive; · = no result shown; + = active, no number.

SMILES | TNF necrop inh | S1P4 antag | L929 necroptosis | S1P4 ag | Tb hexokinase | Dynein transport | Dynein confirm
CN1CCN(S(=O)(=O)c2ccc(Sc3nnnn3-c3ccccc3)c([N+](=O)[O-])c2)CC1 | -12 | -92 | · | 1 | -12 | -3.5* | +
CCc1cc2c(=O)c(-c3nc(C)cs3)coc2cc1OC(C)C(=O)NCCO (configuration not stated) | 1 | -2 | 1 | 0 | -2 | -0.43 | ·
Cc1ccc(N=C(N)N=C(N)N)c(C)c1 | 3 | 5 | 1 | 2 | 0 | -0.34 | ·
O=C(Cn1nc2ccccc2n1)N/N=C/c1ccc(F)cc1 | 2 | -16 | -1 | 1 | 5 | 0.1 | ·
COC(=O)c1sc(S(=O)(=O)N2CCN(CCO)CC2)c(C(=O)OC)c1C | 0 | 0 | 1 | 0 | 2 | -0.67 | ·
O=C(CCl)N(CCCNC(=O)C(F)(F)F)c1ccc([N+](=O)[O-])cc1 | -29 | 3 | 0 | 1 | -10 | -5* | +
CCOc1ccc(Nc2nnc(SCc3nc4ccccc4c(=O)[nH]3)s2)cc1 | 2 | 11 | 0 | -1 | 16 | 2.7 | ·
Cc1ccc2[nH]c(C(=O)NN=C3CCCCC3)c(-c3ccccc3)c2c1 | 0 | -4 | 5 | 4 | -2 | -0.46 | ·
CCOc1ccc(N2C(=O)CC(Sc3n[nH]c(-c4ccccc4)n3)C2=O)cc1 (configuration not stated) | -1 | -2 | 5 | 1 | 5 | -5.2* | i
CC(C)C(=O)Nc1ccc2c(c1)C(=O)NC2=O | 0 | 0 | 5 | 0 | -2 | -0.17 | ·
CCn1c(-c2ccccc2)c(C(=O)CCl)c2ccccc21 | -11 | 9 | 49 | 1 | -4 | -3.3 | ·
CC1=NN(c2ccccc2)C(=O)/C1=C\c1cc(C)n(-c2cccnc2)c1C | -2 | -11 | 0 | 2 | -31 | 0.34 | ·
CNC(=O)c1ccc(-n2cccn2)nc1 | 1 | 1 | 1 | -2 | 8 | 0.37 | ·
CN1C(=S)N(c2cccnc2)C(=O)/C1=C\c1ccc(C(C)(C)C)cc1 | -8 | 28 | 63 | 0 | -13 | -3.7* | ?
COc1ccc(CN(C)C(=O)CCl)cc1 | -7 | -5 | 3 | 0 | -8 | -4.4* | +
CCOC(=O)c1c(Nc2ccccc2OCCOC)n[nH]c1C | 1 | 6 | 7 | 1 | -6 | -0.71 | ·
CN(c1nc2ccccc2n2c(C3CC3)nnc12)S(=O)(=O)c1ccccc1 | 0 | -10 | 0 | -1 | -18 | -0.14 | ·
O=C(CCl)N1N=C(c2cccs2)CC1c1ccco1 (configuration not stated) | -7 | -6 | -3 | 2 | -14 | -4.7* | +
Cn1nnnc1SC1CC(=O)N(c2ccccc2)C1=O (configuration not stated) | -1 | -11 | -1 | -1 | -1 | -4.6* | +
CCCCN=c1sc(C(=O)OC)cc(=O)n1CCCC | -1 | -4 | 0 | 1 | 29 | -0.46 | ·
CC(=O)Nc1sc(/C(C#N)=C/c2ccc(Cl)c(Cl)c2)nc1-c1ccc(C)cc1 | 2 | -6 | 1 | 1 | -10 | -5.9* | +
O=C(CCl)c1ccc2c(c1)CCN2C(=O)C1CCCCC1 | -11 | -8 | -2 | 1 | -11 | -5.7* | +
CC1(C)CC(=O)C2=C(C1)OC1=C(C(=O)CC(C)(C)C1)C2c1ccc(O)cc1O | -8 | 6 | 21 | 1 | 14 | -5.2 | +
Cc1[nH]ncc1-c1ccccc1Cl | 0 | 2 | 1 | 3 | 1 | 0.051 | ·
COC(=O)CS(=O)(=O)c1nnc([C@H](Cc2ccccc2)NC(=O)OC(C)(C)C)o1 | -10 | -1 | 1 | -2 | 3 | -3.9* | +
SMILES | TNF necrop inh | S1P4 antag | L929 necroptosis | S1P4 ag | Tb hexokinase | Dynein transport | Dynein confirm
O=C(CCl)c1ccc2c(c1)CCN2C(=O)C1CC1 | -8 | -4 | -1 | 1 | -14 | -4.8* | +
CCOC(=O)N1CCN(S(=O)(=O)/C=C/c2ccccc2)CC1 | 1 | -5 | 0 | 2 | 10 | -0.18 | ·
Cc1cc(C)n(-c2nc3ccccc3nc2Nc2ccc3c(c2)OCO3)n1 | 0 | 1 | 1 | 1 | -5 | 0.52 | ·
O=C(CCl)N(c1ccc(Cl)cc1)c1c[nH]c2ccccc12 | -26 | 11 | -1 | -5 | -1 | -5.3* | +
CCOC(=O)c1nc(S(C)(=O)=O)ncc1Cl | 9 | 16 | -1 | 0 | -4 | -5.1* | i
COc1ccc(C2=NOC(C(=O)N(C)Cc3ccccc3)C2)cc1 (configuration not stated) | 3 | -2 | 2 | 0 | 0 | -0.076 | ·
Cc1ccc(NC(=O)c2c(Cl)nc3ccccn23)cc1 | 0 | -6 | 44 | 0 | 4 | -0.51 | ·
C[C@H](NC(=O)c1nc[nH]c1C(=O)N[C@@H](CCCCNC(=O)OC(C)(C)C)C(=O)OC(C)(C)C)c1ccccc1 | 4 | · | 2 | · | -1 | 0.88 | ·
CCCCOC(=O)c1ccc(NC(=O)C(=O)NCCN(C)C)cc1 | 2 | 1 | 2 | 0 | -3 | -1 | ·
CCOC(=O)C1(Cc2ccc(Cl)cc2)CCN(C(=O)CCc2cnccn2)CC1 | 0 | -30 | 0 | 0 | -12 | 1.3 | ·
Cc1cccc2cc(CN(CCCN(C)C)C(=S)NCCc3ccccc3)c(=O)[nH]c12 | 7 | 12 | -1 | -2 | -1 | -0.094 | ·
Cc1onc(-c2ccccc2)c1-c1nc2cc(Cl)ccc2c(=O)o1 | -9 | -5 | -1 | 0 | -11 | -3.8* | +
CCOC(=O)/C(=C/C=C1\Sc2cc(C)c(C)cc2N1CC)C(C)=O | -1 | 3 | -2 | 1 | 4 | -3.8 | i
CCOC(=O)c1c(NC(=S)N2CCOCC2)sc2c1CCN(C(=O)OCC)C2 | -17 | 13 | 31 | 0 | -19 | -4.7* | +
NC(=O)N/N=C/c1c(Sc2nnnn2-c2ccccc2)nc2ccccn2c1=O | 26 | 11 | 47 | -1 | -42 | -5.3* | i
O=C(NC1CCCCC1)C(c1cccnc1)N(C(=O)CCl)c1ccc(F)cc1 (configuration not stated) | -14 | -15 | 1 | 0 | 14 | -4.4* | +
Nc1c(C(=O)c2ccccc2)sc2nsc(SCCN3CCCC3)c12 | -15 | 11 | 17 | 1 | -8 | -6 | i
CCN(CC)c1c([N+](=O)[O-])c(=O)n(C)c2ccccc12 | -1 | 9 | -1 | 1 | -13 | -0.63 | ·
CN1C(=S)N(c2cccnc2)C(=O)/C1=C\c1ccc(N(C)C)cc1 | -3 | 3 | 1 | -2 | -11 | 0.93 | ·
